A short description of series [1]: Selectivity index, ratio of CC50 for human HuH7 cells to EC50 for Hepatitis C virus subtype 1b replicons. It is filed as toxicity, cell-based, Huh-7. The conditions noted are these: read-out: Ratio CC50/EC50.
Another series relates to NCI-H23. The experiment in a line: Cytostatic activity against human NCI-H23 cells incubated for 3 days by SRB assay. It is filed as functional. As to conditions: NCI-H23, 72 h. For orientation: The SRB assay estimates cell density from bound dye.
The nature of series [2]: Selectivity index, ratio of CC50 for human HuH7 cells to EC50 for Hepatitis C virus subtype 1a replicons. The format is toxicity, cell-based, Huh-7. The conditions noted are these: read-out: Ratio CC50/EC50. In general terms: Replicon systems follow genome replication, usually without infectious particles.
Series [3] is described as follows: Toxicity against human HuH7 cells incubated for 3 days by CellTiter 96 AQueous One Solution cell proliferation assay. It is filed as cell-based, Huh-7.
Series [4] is described as follows: Cytotoxicity against human HeLaS3 cells incubated for 3 days by XTT assay. The conditions noted are these: HeLa S3, 72 h. The format is functional, cell-based. In short, it runs like this: (§1)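 Cell viability read by a metabolic XTT tetrazolium method after 3-day incubation of cells with compound. Values are from 2–4 independent experiments.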
On the technique in general: Formazan colour is commonly taken as a measure of viable cells.

Series [5] can be described thus: Cytostatic activity against human Hs578 cells incubated for 3 days by SRB assay. The format is functional. The conditions noted are these: Hs578, 72 h.
In a further series the test system is CCRF-CEM. The experiment in a line: Cytotoxicity against human CCRF-CEM cells incubated for 3 days by XTT assay. The conditions noted are these: 72 h. It is filed as functional, cell-based. In short, it runs like this:
as §1

The subject of a further series is HL-60. The experiment in a line: Cytotoxicity against human HL60 cells incubated for 3 days by XTT assay. The conditions noted are these: HL-60, 72 h. It is filed as functional, cell-based. In short, it runs like this: as §1
In the next series the test system is DU-145. The experiment in a line: Cytostatic activity against human DU145 cells incubated for 3 days by SRB assay. It is filed as functional. As to conditions: DU-145, 72 h.
In series [6] the test system is Hepatitis C virus. Kind of series: Antiviral activity against Hepatitis C virus subtype 1a replicons infected in human HuH7 cells assessed as reduction in viral RNA levels by Rt-PCR. The format is functional, organism-based, Hepacivirus hominis. The conditions noted are these: Huh-7.
In series [7] the test system is Hepatitis C virus. Kind of series: Antiviral activity against Hepatitis C virus subtype 1b replicons infected in human HuH7 cells assessed as reduction in viral RNA levels by Rt-PCR. It is filed as functional, organism-based, Hepacivirus hominis. The conditions noted are these: genotype 1b, Huh-7.
For a further series, the system named is HCT-116. The experiment in a line: Cytostatic activity against human HCT116 cells incubated for 3 days by SRB assay. The format is functional. As to conditions: HCT-116, 72 h.

This note sets out measurements from ChEMBL document CHEMBL2069282, “Sugar-modified derivatives of cytostatic 7-(het)aryl-7-deazaadenosines: 2'-C-methylribonucleosides, 2'-deoxy-2'-fluoroarabinonucleosides, arabinonucleosides and 2'-deoxyribonucleosides” (Bioorg Med Chem, 2012).

The GI50 is the concentration giving 50% growth inhibition. The low end stands for greater sensitivity of the cells, the high end for lower sensitivity of the cells. By CC50 is commonly meant the concentration at which the toxic effect on the cells reaches its halfway point. The term pIC50 denotes −log10 of the IC50, conventionally taken in molar units. A low value points to a high IC50. Usually pEC50 stands for the EC50 on a negative log10 scale, so that one unit is a factor of ten.

The structures appear in SMILES notation. pEC50, pIC50: −log10 of the molar value. A value given as a limit tells only on which side of the number the result lay.

For the molecule `C#Cc1cn([C@@H]2O[C@H](CO)[C@@H](O)[C@@H]2F)c2ncnc(N)c12`, the selectivity ratio in series [1] and in series [2] was below 10 throughout. The GI50 in the series with NCI-H23 came to 0.048 µM; in series [5] it was 0.065 µM; with DU-145, 0.002 µM; in the series with HCT-116, 0.108 µM. Further, half-maximal cytotoxicity in [3] (CC50 at 72 h) was put at 2.68 µM. Also, the pIC50 was 6.66 in series [4], 6.74 with CCRF-CEM and 6.70 in the series with HL-60. In addition, the negative logarithm of the EC50 (pEC50) with Hepatitis C virus [6] and in the series on Hepatitis C virus [7] was 6.44 throughout.
On to `Nc1ncnc2c1c(-c1cnn[nH]1)cn2[C@@H]1O[C@H](CO)[C@@H](O)[C@@H]1F`, for which the selectivity ratio in series [1] and in series [2] was below 10 throughout. Also, the GI50 was 5.36 µM with NCI-H23, 1.82 µM in series [5], 9.41 µM with DU-145 and 7.64 µM in the series with HCT-116. In [3], this molecule had a CC50 at 72 h of 10.9 µM. Besides, the pIC50 was 5.18 in series [4], 5.46 in the series on CCRF-CEM and below 5.00 with HL-60. The pEC50 in the series with Hepatitis C virus [6] is 5.74; in the series on Hepatitis C virus [7] it was 6.04.
Consider `C[C@@]1(O)[C@H](O)[C@@H](CO)O[C@H]1n1cc(I)c2c(N)ncnc21`, for which the selectivity ratio in [1] and in [2] was 65 in each case. In addition, the GI50 in the series on NCI-H23 turned out to be 0.79 µM; in [5], 4.39 µM; in the series on DU-145, 3.38 µM; in the series with HCT-116, 6.65 µM. In series [3], the CC50 at 72 h came out at 19.8 µM. In addition, the pIC50 in [4] was 5.12; in the series on CCRF-CEM, 5.36; with HL-60 it was below 5.00. For the same molecule, the pEC50 with Hepatitis C virus [6] was 6.43; in the series on Hepatitis C virus [7] it was 6.42.
